Source: ChEMBL document CHEMBL1138387, “Hemodynamic effects of potent and selective JNK inhibitors in anesthetized rats: implication for targeting protein kinases in metabolic diseases” (Bioorg Med Chem Lett, 2007)

System: Rattus norvegicus
Assay: Hemodynamic effect in anesthetized Sprague-Dawley rat assessed as decrease in heart rate at 10 mg/kg after 90 mins
Format: functional
Parameters: scale not given: the % may be the effect or the level left
Conditions: not given
Procedure, shortened: (§1)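 Inactin-anesthetized rats; femoral artery catheters for MAP, HR and blood sampling; femoral vein for dosing and saline; LV transducer catheter for LVP/dP/dt. PVR = MAP/PBF. After 30-min control period, vehicle (10% DMSO/PEG400, 1 mL/kg) or compound infused i.v. as three ascending doses, 3, 10, 30 mg/kg, each over 30 min. Changes versus time 0 baseline; mean of three animals.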

Compound | Activity
CCCn1c(C2CCNCC2)nc(-c2ccc(Cl)c(Cl)c2)c1-c1ccnc(NC2CCCCC2)n1 | 22%
CCOc1nc(C(=O)NCc2ccc(S(=O)(=O)c3ccccc3)cc2)cc(N)c1C#N | 11%
CCOc1nc(C(=O)NCc2ccc(S(C)(=O)=O)cc2)cc(N)c1C#N | <15%
CCOc1nc(C(=O)NCc2ccc(S(C)(=O)=O)cc2)cc(N)c1Cl | <15%
CS(=O)(=O)c1ccc(CNC(=O)c2cc(N)c(C#N)c(NC3CCCC3)n2)cc1 | 6%
COc1cc[nH]c1/C=C1\C(=O)Nc2cccc(C#CC(O)c3ccc(OCCCN(C)C)cc3)c21 (stereo not drawn) | 11%

Biological target: Mitogen-activated protein kinase 8 (Homo sapiens, UniProt P45983)
Assay: Inhibition of JNK1
Conditions: not given

Chain of Mitogen-activated protein kinase 8 (P45983 whole entry): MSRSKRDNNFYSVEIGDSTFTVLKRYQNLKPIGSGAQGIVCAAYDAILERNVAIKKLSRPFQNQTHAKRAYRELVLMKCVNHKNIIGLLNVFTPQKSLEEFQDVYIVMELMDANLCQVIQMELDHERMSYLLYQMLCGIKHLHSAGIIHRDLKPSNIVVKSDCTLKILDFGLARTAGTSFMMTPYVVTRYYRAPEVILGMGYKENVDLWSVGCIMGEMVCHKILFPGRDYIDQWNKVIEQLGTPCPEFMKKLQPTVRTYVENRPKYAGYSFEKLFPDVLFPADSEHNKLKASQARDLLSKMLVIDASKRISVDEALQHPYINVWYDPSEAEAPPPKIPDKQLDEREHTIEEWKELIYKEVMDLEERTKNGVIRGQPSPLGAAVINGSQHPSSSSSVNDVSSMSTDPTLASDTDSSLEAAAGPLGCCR

Compound | IC50
CCOc1nc(C(=O)NCCNc2ccc([N+](=O)[O-])cn2)cc(N)c1C#N | 61 nM
CCOc1nc(C(=O)NCc2ccc(S(=O)(=O)c3ccccc3)cc2)cc(N)c1C#N | 130 nM
CC(C)Oc1nc(C(=O)NCc2ccc(S(C)(=O)=O)cc2)cc(O)c1C#N | > 10000 nM
CCOc1nc(C(=O)NCc2cnccc2Cl)cc(N)c1C#N | 30 nM
CC(C)Oc1nc(C(=O)N(C)Cc2ccc(S(C)(=O)=O)cc2)cc(N)c1C#N | 6400 nM
CCOc1nc(C(=O)NCc2ccc([S+]([O-])c3ccccc3)cc2)cc(N)c1C#N (stereo not drawn) | 50 nM
COc1cc[nH]c1/C=C1\C(=O)Nc2cccc(C#CC(O)c3ccc(OCCCN(C)C)cc3)c21 (stereo not drawn) | 34 nM

System: Rattus norvegicus
Assay: Hemodynamic effect in anesthetized Sprague-Dawley rat assessed as decrease in mean arterial pressure at 10 mg/kg after 90 mins
Format: functional, Artery
Parameters: scale not given: the % may be the effect or the level left
Conditions: not given
Procedure, shortened: as §1

Compound | Activity
CCCn1c(C2CCNCC2)nc(-c2ccc(Cl)c(Cl)c2)c1-c1ccnc(NC2CCCCC2)n1 | 30%
CCOc1nc(C(=O)NCCNc2ccc([N+](=O)[O-])cn2)cc(N)c1C#N | 20%
CCOc1nc(C(=O)NCc2ccc(S(=O)(=O)c3ccccc3)cc2)cc(N)c1C#N | 24%
CCOc1nc(C(=O)NCc2ccc(S(C)(=O)=O)cc2)cc(N)c1C#N | 41%
CCOc1nc(C(=O)NCc2ccc(S(C)(=O)=O)cc2)cc(N)c1Cl | 20%
CC(C)Oc1nc(C(=O)NCc2ccc(S(C)(=O)=O)cc2)cc(O)c1C#N | <15%
CCOc1nc(C(=O)NCc2cnccc2Cl)cc(N)c1C#N | 23%
CS(=O)(=O)c1ccc(CNC(=O)c2cc(N)c(C#N)c(-c3ccsc3)n2)cc1 | 23%
CS(=O)(=O)c1ccc(CNC(=O)c2cc(N)c(C#N)c(OCC3CC3)n2)cc1 | 24%
CCOc1nc(C(=O)NCc2ccc([S+]([O-])c3ccccc3)cc2)cc(N)c1C#N (stereo not drawn) | 24%
CS(=O)(=O)c1ccc(CNC(=O)c2cc(N)c(C#N)c(NC3CCCC3)n2)cc1 | 18%
COc1cc[nH]c1/C=C1\C(=O)Nc2cccc(C#CC(O)c3ccc(OCCCN(C)C)cc3)c21 (stereo not drawn) | 23%

System: Rattus norvegicus
Assay: Hemodynamic effect in anesthetized Sprague-Dawley rat assessed as decrease in peripheral vascular resistance at 10 mg/kg after 90 mins
Format: functional
Parameters: scale not given: the % may be the effect or the level left
Conditions: not given
Procedure, shortened: as §1

Compound | Activity
CCOc1nc(C(=O)NCc2ccc(S(C)(=O)=O)cc2)cc(N)c1C#N | 25%
CCOc1nc(C(=O)NCc2ccc(S(C)(=O)=O)cc2)cc(N)c1Cl | 51%
CC(C)Oc1nc(C(=O)N(C)Cc2ccc(S(C)(=O)=O)cc2)cc(N)c1C#N | 46%

System: Rattus norvegicus
Assay: Hemodynamic effect in anesthetized Sprague-Dawley rat assessed as increase in cardiac contractility at 10 mg/kg after 90 mins
Format: functional, Heart
Conditions: not given
Procedure, shortened: as §1

Compound | Activity
CCOc1nc(C(=O)NCCNc2ccc([N+](=O)[O-])cn2)cc(N)c1C#N | 12%
CCOc1nc(C(=O)NCc2ccc(S(C)(=O)=O)cc2)cc(N)c1C#N | <15%
CCOc1nc(C(=O)NCc2ccc(S(C)(=O)=O)cc2)cc(N)c1Cl | <15%
CCOc1nc(C(=O)NCc2cnccc2Cl)cc(N)c1C#N | < -15%
CC(C)Oc1nc(C(=O)N(C)Cc2ccc(S(C)(=O)=O)cc2)cc(N)c1C#N | 41%
CCOc1nc(C(=O)NCc2ccc([S+]([O-])c3ccccc3)cc2)cc(N)c1C#N (stereo not drawn) | 24%
CS(=O)(=O)c1ccc(CNC(=O)c2cc(N)c(C#N)c(NC3CCCC3)n2)cc1 | 13%
COc1cc[nH]c1/C=C1\C(=O)Nc2cccc(C#CC(O)c3ccc(OCCCN(C)C)cc3)c21 (stereo not drawn) | -20%

System: not listed separately
Assay: Drug level in anesthetized Sprague-Dawley rat assessed end of infusion plasma concentration at 10 mg/kg after 90 mins
Format: ADME, organism-based
Parameters: dose 10 mg/kg
Conditions: iv
Procedure, shortened: as §1

Compound | concentration at 1.5 h
CCCn1c(C2CCNCC2)nc(-c2ccc(Cl)c(Cl)c2)c1-c1ccnc(NC2CCCCC2)n1 | 9000 ng/mL
CCOc1nc(C(=O)NCc2ccc(S(C)(=O)=O)cc2)cc(N)c1C#N | 19300 ng/mL
CCOc1nc(C(=O)NCc2ccc(S(C)(=O)=O)cc2)cc(N)c1Cl | 14700 ng/mL
CC(C)Oc1nc(C(=O)NCc2ccc(S(C)(=O)=O)cc2)cc(O)c1C#N | 39900 ng/mL
CS(=O)(=O)c1ccc(CNC(=O)c2cc(N)c(C#N)c(OCC3CC3)n2)cc1 | 8200 ng/mL
CC(C)Oc1nc(C(=O)N(C)Cc2ccc(S(C)(=O)=O)cc2)cc(N)c1C#N | 23600 ng/mL
CS(=O)(=O)c1ccc(CNC(=O)c2cc(N)c(C#N)c(NC3CCCC3)n2)cc1 | 10500 ng/mL
